In ChEMBL document CHEMBL5058577, “EUbOPEN Chemogenomics Library 2 (Multiplex)” (2022):

Test system: U2OS
Assay: Multiplex assay against U2OS
Type: toxicity, cell-based
Details: human
Procedure, shortened: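 Four dyes were applied at seeding to live cells: Hoechst33342, BioTracker Green Microtubule Cytoskeleton Dye, MitoTracker Red and Annexin V Alexa Fluor 680. Imaging after compound addition used a CQ1 microscope at 37°C and 5% CO2. CellPathfinder machine-learning gating then sorted cells into Hoechst high-intensity objects or normal cells, normal cells into healthy, pyknosed or fragmented nuclei, and pyknosed cells into mitotic or apoptotic, with tubulin, mitochondrial-mass and membrane-permeability phenotypes given as per cents of healthy-nucleus cells.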

[1] = 12 h, 1 µM, compound concentration 1 uM, replicate 1
[2] = 12 h, 1 µM, compound concentration 1 uM, replicate 2
[3] = 12 h, 10 µM, compound concentration 10 uM, replicate 1
[4] = 12 h, 10 µM, compound concentration 10 uM, replicate 2
[5] = 24 h, 1 µM, compound concentration 1 uM, replicate 1
[6] = 24 h, 1 µM, compound concentration 1 uM, replicate 2
[7] = 24 h, 10 µM, compound concentration 10 uM, replicate 1
[8] = 24 h, 10 µM, compound concentration 10 uM, replicate 2
[9] = 48 h, 1 µM, compound concentration 1 uM, replicate 1
[10] = 48 h, 1 µM, compound concentration 1 uM, replicate 2
[11] = 48 h, 10 µM, compound concentration 10 uM, replicate 1
[12] = 48 h, 10 µM, compound concentration 10 uM, replicate 2

## CCCCC1=NC2(CCCC2)C(=O)N1Cc1ccc(-c2ccccc2-c2nnn[nH]2)cc1 [IRBESARTAN]
[1]
  Population Apoptotic (%): 83%
  Population Fragmented Nuclei (%): 25%
  Population Healthy Nuclei (%): 66%
  Population Hoechst High Intensity Objects (%): 2%
  Population Membrane Permeable-Phenotype (%): 5%
  Population Mitochondria Different-Phenotype (%): 1%
  Population Mitotic Cells (%): 16%
  Population Normal (%): 97%
  Population Pyknosed Nuclei (%): 7%
  Population Tubulin-Different-Phenotype (%): 1%
  Total Cell Count: 233
[2]
  Population Apoptotic (%): 77%
  Population Fragmented Nuclei (%): 9%
  Population Healthy Nuclei (%): 82%
  Population Hoechst High Intensity Objects (%): 0%
  Population Membrane Permeable-Phenotype (%): 11%
  Population Mitotic Cells (%): 22%
  Population Normal (%): 99%
  Population Tubulin-Different-Phenotype (%): 8%
  Total Cell Count: 124
[3]
  Population Apoptotic (%): 91%
  Population Fragmented Nuclei (%): 22%
  Population Healthy Nuclei (%): 68%
  Population Hoechst High Intensity Objects (%): 2%
  Population Membrane Permeable-Phenotype (%): 4%
  Population Mitochondria Different-Phenotype (%): 3%
  Population Mitotic Cells (%): 8%
  Population Normal (%): 97%
  Population Pyknosed Nuclei (%): 9%
  Population Tubulin-Different-Phenotype (%): 2%
  Total Cell Count: 254
[4]
  Population Apoptotic (%): 100%
  Population Fragmented Nuclei (%): 18%
  Population Healthy Nuclei (%): 74%
  Population Hoechst High Intensity Objects (%): 0%
  Population Membrane Permeable-Phenotype (%): 8%
  Population Mitochondria Different-Phenotype (%): 6%
  Population Mitotic Cells (%): 0%
  Population Normal (%): 100%
  Population Pyknosed Nuclei (%): 8%
  Population Tubulin-Different-Phenotype (%): 8%
  Total Cell Count: 100
[5]
  Population Apoptotic (%): 70%
  Population Fragmented Nuclei (%): 23%
  Population Healthy Nuclei (%): 69%
  Population Hoechst High Intensity Objects (%): 3%
  Population Membrane Permeable-Phenotype (%): 6%
  Population Mitochondria Different-Phenotype (%): 3%
  Population Mitotic Cells (%): 29%
  Population Normal (%): 96%
  Population Pyknosed Nuclei (%): 7%
  Population Tubulin-Different-Phenotype (%): 3%
  Total Cell Count: 241
[6]
  Population Apoptotic (%): 66%
  Population Fragmented Nuclei (%): 12%
  Population Healthy Nuclei (%): 76%
  Population Hoechst High Intensity Objects (%): 2%
  Population Membrane Permeable-Phenotype (%): 9%
  Population Mitochondria Different-Phenotype (%): 2%
  Population Mitotic Cells (%): 33%
  Population Normal (%): 97%
  Population Pyknosed Nuclei (%): 10%
  Population Tubulin-Different-Phenotype (%): 4%
  Total Cell Count: 142
[7]
  Population Apoptotic (%): 96%
  Population Fragmented Nuclei (%): 18%
  Population Healthy Nuclei (%): 73%
  Population Hoechst High Intensity Objects (%): 2%
  Population Membrane Permeable-Phenotype (%): 6%
  Population Mitochondria Different-Phenotype (%): 3%
  Population Mitotic Cells (%): 4%
  Population Normal (%): 97%
  Population Pyknosed Nuclei (%): 8%
  Population Tubulin-Different-Phenotype (%): 4%
  Total Cell Count: 301
[8]
  Population Apoptotic (%): 91%
  Population Healthy Nuclei (%): 72%
  Population Hoechst High Intensity Objects (%): 0%
  Population Membrane Permeable-Phenotype (%): 7%
  Population Mitotic Cells (%): 8%
  Population Normal (%): 99%
  Population Tubulin-Different-Phenotype (%): 3%
  Total Cell Count: 135
[9]
  Population Apoptotic (%): 97%
  Population Fragmented Nuclei (%): 18%
  Population Healthy Nuclei (%): 71%
  Population Hoechst High Intensity Objects (%): 2%
  Population Membrane Permeable-Phenotype (%): 5%
  Population Mitochondria Different-Phenotype (%): 2%
  Population Mitotic Cells (%): 2%
  Population Normal (%): 97%
  Population Pyknosed Nuclei (%): 10%
  Population Tubulin-Different-Phenotype (%): 2%
  Total Cell Count: 357
[10]
  Population Apoptotic (%): 94%
  Population Fragmented Nuclei (%): 14%
  Population Healthy Nuclei (%): 76%
  Population Hoechst High Intensity Objects (%): 4%
  Population Membrane Permeable-Phenotype (%): 6%
  Population Mitochondria Different-Phenotype (%): 1%
  Population Mitotic Cells (%): 5%
  Population Normal (%): 95%
  Population Pyknosed Nuclei (%): 9%
  Total Cell Count: 198
[11]
  Population Apoptotic (%): 89%
  Population Fragmented Nuclei (%): 14%
  Population Healthy Nuclei (%): 75%
  Population Hoechst High Intensity Objects (%): 3%
  Population Membrane Permeable-Phenotype (%): 7%
  Population Mitochondria Different-Phenotype (%): 3%
  Population Mitotic Cells (%): 10%
  Population Normal (%): 96%
  Population Pyknosed Nuclei (%): 9%
  Population Tubulin-Different-Phenotype (%): 3%
  Total Cell Count: 419
[12]
  Population Apoptotic (%): 94%
  Population Fragmented Nuclei (%): 16%
  Population Healthy Nuclei (%): 72%
  Population Hoechst High Intensity Objects (%): 4%
  Population Membrane Permeable-Phenotype (%): 9%
  Population Mitochondria Different-Phenotype (%): 7%
  Population Mitotic Cells (%): 5%
  Population Normal (%): 95%
  Population Pyknosed Nuclei (%): 10%
  Population Tubulin-Different-Phenotype (%): 7%
  Total Cell Count: 175
